Results from ChEMBL document CHEMBL3352101, “Synthesis and inhibitory activity on hepatitis C virus RNA replication of 4-(1,1,1,3,3,3-hexafluoro-2-hydroxy-2-propyl)aniline analogs” (Bioorg Med Chem Lett, 2014).
Active and inactive are the calls of the source. The rule behind the calls is not given here.

Tests used:
[1] = Cytotoxicity against human Li23 cells by WST assay
Hepatitis C virus [2] = assay: Inhibition of HCV RNA replication in human Li23 cells (ORL8 system) by renilla luciferase reporter gene based replication assay; type: functional, organism-based, Hepacivirus hominis
Hepatitis C virus [3] = assay: Inhibition of HCV RNA replication in human Li23 cells (ORL8 system) in presence of 1 IU/mL IFN-alpha by renilla luciferase reporter gene based replication assay; type: functional, organism-based; details: Hepacivirus hominis
Method in brief: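 Li23 human hepatoma cells carrying replicating genome-length HCV RNA with a Renilla luciferase reporter (ORL8). Test compound given at a range of concentrations together with IFN-alpha at 1 IU/mL, with a vehicle control. HCV RNA replication read as luciferase reporter activity. Assays run in triplicate.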

[4] = Selectivity index, ratio of CC50 against human Li23 cells to EC50 against HCV RNA replication in human Li23 cells
Method in brief: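 SI was calculated as CC50/EC50. CC50 in Li23 cells came from a WST-1 assay. EC50 came from the ORL8 genome-length HCV RNA Renilla luciferase replication assay. All assays were done in triplicate.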

Hepatitis C virus [5] = assay: Inhibition of HCV RNA replication in human HuH7 cells (OR6 system) by renilla luciferase reporter gene based replication assay; type: functional, organism-based, Hepacivirus hominis; details: Huh-7
Method in brief: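 The OR6 system carries genome-length HCV RNA with a Renilla luciferase reporter in HuH-7 hepatoma cells. Replication inhibition was measured and EC50 determined from runs done in triplicate.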

Hepatitis C virus [6] = assay: Potentiation of 1 IU/mL IFN-alpha-induced inhibition of HCV RNA replication in human Li23 cells (ORL8 system) by renilla luciferase reporter gene based replication assay; type: functional, organism-based; details: Hepacivirus hominis
Method in brief: (§1)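 Genome-length HCV RNA replication was read by Renilla luciferase in ORL8 (Li23) cells. Increasing compound concentrations were combined with IFN-α alone (1 IU/mL) or with IFN-α plus ribavirin (1 IU/mL + 6.3 µM; 4 IU/mL + ribavirin also tested). Assays were done in triplicate.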

Hepatitis C virus [7] = assay: Inhibition of HCV RNA replication in human Li23 cells (ORL8 system) at 5 uM in presence of 10 to 200 uM vitamin E by renilla luciferase reporter gene based replication assay; type: functional, organism-based; details: Hepacivirus hominis
Method in brief: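 Genome-length HCV RNA replication was measured by Renilla luciferase in ORL8 (Li23) cells. Vitamin E was given at various concentrations, with the test compound absent or present at 5 µM. Assays were done in triplicate.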

Hepatitis C virus [8] = assay: Potentiation of 1 IU/mL IFN-alpha and 6.3 uM ribavirin-induced inhibition of HCV RNA replication in human Li23 cells (ORL8 system) by renilla luciferase reporter gene based replication assay; type: functional, organism-based; details: Hepacivirus hominis; method in brief: as §1
Li23 = assay: Induction of ROS generation in human Li23 cells (ORL8 system); type: functional, cell-based
Method in brief: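 ROS production in the ORL8 genome-length HCV RNA replicon system (Li23 cells) was measured by FACS analysis at a series of compound concentrations.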

SMILES | CC50 [1] [µM] | EC50 (Hepatitis C virus [2]) [µM] | Ratio CC50/EC50 [4] | also measured
CN(C(=O)c1ccccc1)c1ccccc1C(O)(C(F)(F)F)C(F)(F)F | > 20 | > 20 |  | 
NC(=O)c1ncn([C@@H]2O[C@H](CO)[C@@H](O)[C@H]2O)n1 [RIBAVIRIN] |  | 8.7 |  | inhibition (Hepatitis C virus [3]): Active
CN(c1ccc(C(O)(C(F)(F)F)C(F)(F)F)cc1)S(=O)(=O)c1ccccc1Cl | 15 | 0.17 | 88 | 
Cc1ccc(C(=O)N(C)c2ccc(C(O)(C(F)(F)F)C(F)(F)F)cc2)cc1 | 26 | 10 | 2.6 | 
COc1cccc(S(=O)(=O)N(C)c2ccc(C(O)(C(F)(F)F)C(F)(F)F)cc2)c1 | 13 | 2.1 | 6.2 | 
CN(c1ccc(C(O)(C(F)(F)F)C(F)(F)F)cc1)S(=O)(=O)c1ccccc1Br | 9.1 | 0.5 | 18 | 
CN(C(=O)Cc1ccccc1)c1ccc(C(O)(C(F)(F)F)C(F)(F)F)cc1 | 27 | > 100 |  | 
CN(C(=O)c1ccccc1)c1ccc(C(O)(C(F)(F)F)C(F)(F)F)cc1 | 65 | 0.32 | 203 | EC50 (Hepatitis C virus [5]): > 20 µM
CN(Cc1ccccc1)c1ccc(C(O)(C(F)(F)F)C(F)(F)F)cc1 | 13 | 3 | 4.3 | 
Cc1cccc(C(=O)N(C)c2ccc(C(O)(C(F)(F)F)C(F)(F)F)cc2)c1 | 20 | 5.8 | 3.4 | 
O=C(c1ccccc1)N(Cc1ccccc1)c1ccc(C(O)(C(F)(F)F)C(F)(F)F)cc1 | 7.5 | 2.9 | 2.6 | 
CN(C(=O)c1ccccn1)c1ccc(C(O)(C(F)(F)F)C(F)(F)F)cc1 | > 100 | > 100 |  | 
CCCCC(=O)N(C)c1ccc(C(O)(C(F)(F)F)C(F)(F)F)cc1 | 26 | 2.3 | 11 | 
Cc1ccccc1C(=O)N(C)c1ccc(C(O)(C(F)(F)F)C(F)(F)F)cc1 | 38 | 17 | 2.2 | 
Cc1ccc(S(=O)(=O)N(C)c2ccc(C(O)(C(F)(F)F)C(F)(F)F)cc2)cc1 | 15 | 0.44 | 34 | 
CN(C(=O)c1cccs1)c1ccc(C(O)(C(F)(F)F)C(F)(F)F)cc1 | 33 | 2.6 | 13 | 
Cc1cc(N(C)C(=O)c2ccccc2)ccc1C(O)(C(F)(F)F)C(F)(F)F | 87 | > 100 |  | 

SMILES | CC50 [1] [µM] | EC50 (Hepatitis C virus [2]) [µM] | Ratio CC50/EC50 [4] | also measured
Cc1cccc(S(=O)(=O)N(C)c2ccc(C(O)(C(F)(F)F)C(F)(F)F)cc2)c1 | 11 | 0.35 | 31 | 
CN(C(=O)Nc1ccccc1)c1ccc(C(O)(C(F)(F)F)C(F)(F)F)cc1 | > 20 | 5.7 |  | 
COc1ccc(S(=O)(=O)N(C)c2ccc(C(O)(C(F)(F)F)C(F)(F)F)cc2)cc1 | 7.9 | 1.4 | 5.6 | 
Cc1ccccc1S(=O)(=O)N(C)c1ccc(C(O)(C(F)(F)F)C(F)(F)F)cc1 | 12 | 0.36 | 33 | 
CN(C(=O)c1ccsc1)c1ccc(C(O)(C(F)(F)F)C(F)(F)F)cc1 | 44 | 17 | 2.6 | 
CN(C(=O)c1cccnc1)c1ccc(C(O)(C(F)(F)F)C(F)(F)F)cc1 | 63 | 45 | 1.4 | 
CN(C(=O)C1CCCCC1)c1ccc(C(O)(C(F)(F)F)C(F)(F)F)cc1 | 20 | 0.23 | 87 | 
CN(C(=O)c1ccccc1)c1ccc(C(OCCO)(C(F)(F)F)C(F)(F)F)cc1 | > 20 | 11 |  | 
CCCC(=O)N(C)c1ccc(C(O)(C(F)(F)F)C(F)(F)F)cc1 | > 100 | 3.8 |  | 
CN(c1ccc(C(O)(C(F)(F)F)C(F)(F)F)cc1)S(=O)(=O)c1cccc(F)c1 | 19 | 0.36 | 53 | 
CCN(C(=O)c1ccccc1)c1ccc(C(O)(C(F)(F)F)C(F)(F)F)cc1 | 19 | 0.78 | 24 | 
CCCN(C(=O)c1ccccc1)c1ccc(C(O)(C(F)(F)F)C(F)(F)F)cc1 | 15 | 3.5 | 4.3 | 
CC(=O)N(C)c1ccc(C(O)(C(F)(F)F)C(F)(F)F)cc1 | 40 | 14 | 2.9 | 
CN(c1ccc(C(O)(C(F)(F)F)C(F)(F)F)cc1)S(=O)(=O)c1ccccc1 | 16 | 0.19 | 84 | IC60 (Hepatitis C virus [2]): 5 µM; Activity (Hepatitis C virus [6]): Dose-dependent effect; inhibition (Hepatitis C virus [7]): inactive; Activity (Hepatitis C virus [8]): Dose-dependent effect; Activity (Li23): Dose-dependent effect
Cc1cc(C(O)(C(F)(F)F)C(F)(F)F)ccc1N(C)C(=O)c1ccccc1 | 9 | 1.7 | 5.3 | 
CN(C(=O)C12CC3CC(CC(C3)C1)C2)c1ccc(C(O)(C(F)(F)F)C(F)(F)F)cc1 | 17 | 1 | 17 | 
O=C(Nc1ccc(C(O)(C(F)(F)F)C(F)(F)F)cc1)c1ccccc1 | 12 | 4.1 | 2.9 | 
